# ChEMBL document CHEMBL1140288, “First synthesis and evaluation of the inhibitory effects of aza analogues of TSAO on HIV-1 replication” (J Med Chem, 2005)
# pEC50: −log10 of the molar value.
# Key:
# MT4 [1] = test: Concentration of compound required to inhibit HIV-2 (ROD) induced cytopathicity in MT-4 cell culture by 50%; type: functional, cell-based; conditions: Homo sapiens
# Method in brief: (§1)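 MT-4 cells at 3 × 10⁵ per mL were infected with HIV-1(III_B) or HIV-2(ROD) at ∼100 CCID₅₀ per mL, then mixed 1:1 with compound dilutions. After 4 days, viability was read by the MTT method. EC₅₀ was taken as the concentration giving 50% protection against HIV-induced cytopathicity.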
# MT4 [2] = test: Concentration of compound required to inhibit HIV-1(IIIB) induced cytopathicity in MT-4 cell culture by 50%; type: functional, cell-based; conditions: Homo sapiens; method in brief: as §1
# [3] = Concentration of compound required to reduce by 50% the number of viable cells in mock infected CEM cell cultures; type: functional; conditions: Homo sapiens, CCRF-CEM
# Method in brief: (§2)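 Mock-infected CEM cells (4 × 10⁵ per mL) or MT-4 cells (3 × 10⁵ per mL) were exposed to serial compound dilutions for 4 days. CC₅₀ was the concentration reducing the number of viable cells by 50%.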
# CCRF-CEM [4] = test: Concentration of compound inhibiting Lys103-Asn mutant HIV-1(IIIB) induced cytopathicity in CEM cell culture by 50%; type: functional, cell-based; conditions: Homo sapiens
# Method in brief: (§3)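 CEM cells at 4 × 10⁵ per mL infected at ~100 CCID₅₀ per mL of cell suspension, then mixed 1:1 with compound dilutions in microtiter wells. Giant cell formation was scored microscopically after 4 days. EC₅₀ is the concentration inhibiting virus-induced cytopathicity by 50%. Mutant HIV-1(IIIB) RT strains were selected as described previously.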
# MT4 [5] = test: Concentration of compound required to reduce by 50% the number of viable cells in mock infected MT-4 cell cultures; type: functional; conditions: Homo sapiens; method in brief: as §2
# CCRF-CEM [6] = test: Concentration of compound inhibiting Glu138-Lys mutant HIV-1(IIIB) induced cytopathicity in CEM cell culture by 50%; type: functional, cell-based; conditions: Homo sapiens; method in brief: as §3
# CCRF-CEM [7] = test: Concentration of compound inhibiting Tyr181- Cys mutant HIV-1(IIIB) induced cytopathicity in CEM cell culture by 50%; type: functional, cell-based; conditions: Homo sapiens; method in brief: as §3
# CCRF-CEM [8] = test: Concentration of compound required to inhibit HIV-1(IIIB) induced cytopathicity in CEM cell culture by 50%; type: functional, cell-based; conditions: Homo sapiens
# Method in brief: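 CEM cells at 4 × 10⁵ per mL were infected with HIV-1(III_B) at ∼100 CCID₅₀ per mL and mixed 1:1 with serial compound dilutions. Giant cell formation was scored microscopically after 4 days. EC₅₀ was taken as the concentration giving 50% inhibition of virus-induced cytopathicity.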
# CCRF-CEM [9] = test: Concentration of compound required to inhibit HIV-2 (ROD) induced cytopathicity in CEM cell culture by 50%; type: functional, cell-based; conditions: Homo sapiens; method in brief: as §3
# [10] = test system: Human immunodeficiency virus 1; test: Concentration of compound inhibiting Tyr181Cys mutant HIV-1(IIIB) induced cytopathicity in CEM cell culture by 50%; type: functional, organism-based; conditions: Human immunodeficiency virus 1, CCRF-CEM; method in brief: as §3
Structure (SMILES),pEC50 (MT4 [1]),pEC50 (MT4 [2]),CC50 [3] [µM],pEC50 (CCRF-CEM [4]),CC50 (MT4 [5]) [µM],pEC50 (CCRF-CEM [6]),pEC50 (CCRF-CEM [7]),pEC50 (CCRF-CEM [8]),pEC50 (CCRF-CEM [9]),pEC50 [10]
Cc1cn([C@@H]2O[C@H](CO[Si](C)(C)C(C)(C)C)[C@@]3(OS(=O)(=O)C=C3N)[C@H]2O[Si](C)(C)C(C)(C)C)c(=O)[nH]c1=O,< 4.70,7.22,16,6.40,14,5.34,5.52,7.22,< 5.40,–
Cc1cn([C@@H]2O[C@H](CO[Si](C)(C)C(C)(C)C)[C@@]3(NS(=O)(=O)C=C3N)[C@H]2O[Si](C)(C)C(C)(C)C)c(=O)[nH]c1=O,< 4.00,6.28,19.1,–,105,–,–,6.48,< 5.00,< 5.00
Cc1cn([C@@H]2O[C@H](CO[Si](C)(C)C(C)(C)C)[C@]3(C(N)=CS(=O)(=O)N3C)[C@H]2O[Si](C)(C)C(C)(C)C)c(=O)[nH]c1=O,< 4.70,5.80,21.6,–,19,–,–,5.46,< 5.00,< 5.00
Cc1cn([C@@H]2O[C@H](CO[Si](C)(C)C(C)(C)C)[C@@]3(NS(=O)(=O)C=C3N)[C@H]2O[Si](C)(C)C(C)(C)C)c(=O)n(C(=O)OC(C)(C)C)c1=O,–,6.89,21.2,5.30,19,–,–,6.37,< 5.00,–
CCn1c(=O)c(C)cn([C@@H]2O[C@H](CO[Si](C)(C)C(C)(C)C)[C@@]3(NS(=O)(=O)C=C3N)[C@H]2O[Si](C)(C)C(C)(C)C)c1=O,–,–,4.9,< 5.70,–,< 5.70,–,6.51,–,< 5.70
Cc1cn([C@@H]2O[C@H](CO[Si](C)(C)C(C)(C)C)[C@@]3(NS(=O)(=O)C=C3N)[C@H]2O[Si](C)(C)C(C)(C)C)c(=O)n(C)c1=O,–,–,5.8,5.40,–,< 5.00,–,6.66,–,< 5.00
Cc1cn([C@@H]2O[C@H](CO[Si](C)(C)C(C)(C)C)[C@]3(C(N)=CS(=O)(=O)N3C)[C@H]2O[Si](C)(C)C(C)(C)C)c(=O)n(C)c1=O,< 3.70,6.18,> 250,–,> 200,–,–,5.60,< 3.60,< 3.60
Cc1cn([C@@H]2O[C@H](CO[Si](C)(C)C(C)(C)C)[C@]3(C(N)=CS(=O)(=O)N3C)[C@H]2O[Si](C)(C)C(C)(C)C)c(=O)n(C(=O)OC(C)(C)C)c1=O,< 4.70,5.74,20.6,–,20,–,–,5.46,< 5.00,< 5.00
